What all share (type): functional
For test [1], the system named is Mycobacterium tuberculosis. The test is described as follows: Antimicrobial activity against ofloxacin resistant Mycobacterium tuberculosis SRI 4000 assessed as growth inhibition at MIC after 7 days. In short, it runs like this:
(§1)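 MIC in µg/mL, retested on susceptible H37Rv (SRI 1345) in the same panel as single-drug-resistant strains: isoniazid-, rifampin- and ofloxacin-resistant. Percent inhibition recorded at the MIC concentration. Ratio taken as MIC H37Rv / MIC resistant strain.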

Test [2] is described as follows: Ratio of MIC for Mycobacterium tuberculosis H37Rv SRI 1345 to MIC for rifampicin resistant Mycobacterium tuberculosis SRI 1367. The method, boiled down:
as §1

The test system of test [3] is Mycobacterium tuberculosis. The test is described as follows: Antimicrobial activity against ofloxacin resistant Mycobacterium tuberculosis SRI 4000 after 7 days. To be noted: SRI 4000, 168 h. The method, boiled down: as §1
In test [4] the test system is Mycobacterium tuberculosis. Description: Antimicrobial activity against rifampicin resistant Mycobacterium tuberculosis SRI 1367 after 7 days. To be noted: SRI 1367, 168 h. The method, boiled down: as §1
Test [5] deals with Mycobacterium tuberculosis. Description: Antimicrobial activity against isoniazid resistant Mycobacterium tuberculosis SRI 1369 assessed as growth inhibition at MIC after 7 days. In short, it runs like this: as §1
Test [6] can be described thus: Ratio of MIC for Mycobacterium tuberculosis H37Rv SRI 1345 to MIC for ofloxacin resistant Mycobacterium tuberculosis SRI 4000. In short, it runs like this: as §1
The nature of test [7]: Ratio of MIC for Mycobacterium tuberculosis H37Rv SRI 1345 to MIC for isoniazid resistant Mycobacterium tuberculosis SRI 1369. In short, it runs like this: as §1
Test [8] concerns Mycobacterium tuberculosis. The test is described as follows: Antimicrobial activity against isoniazid resistant Mycobacterium tuberculosis SRI 1369 after 7 days. Particulars: SRI 1369, 168 h. The method, boiled down: as §1
Test [9] concerns Mycobacterium tuberculosis. The test is described as follows: Antimicrobial activity against rifampicin resistant Mycobacterium tuberculosis SRI 1367 assessed as growth inhibition at MIC after 7 days. The method, boiled down:
as §1

The text below walks through data of ChEMBL document CHEMBL3792280, “Design and synthesis of novel quinoxaline derivatives as potential candidates for treatment of multidrug-resistant and latent tuberculosis” (Bioorg Med Chem Lett, 2016).

Values after ≈ are worked out from the molar mass of the structure shown.

Take `COC(=O)c1c(C(F)(F)F)[n+]([O-])c2ccc(N3CCN(c4ccc(F)cc4)CC3)cc2[n+]1[O-]`: the figures for the “growth inhibition (GI)” value in test [1], in test [5] and in [9] were 81%, 51% and 73%, respectively. Further, the Ratio in test [2], in [6] and in test [7] was 8 in each case. The MIC in test [3], in test [4] and in test [8] was 0.19 µg/mL (≈ 0.407 µM) in each case.
As for `CO[C@H]1/C=C/O[C@@]2(C)Oc3c(C)c(O)c4c(O)c(c(/C=N/N5CCN(C)CC5)c(O)c4c3C2=O)NC(=O)/C(C)=C\C=C\[C@H](C)[C@H](O)[C@@H](C)[C@@H](O)[C@@H](C)[C@H](OC(C)=O)[C@@H]1C` [RIFAMPIN], the “growth inhibition (GI)” value in test [1] is on record as 53%; in [5], 72%. For the same compound, the minimum inhibitory concentration (MIC) in test [3] was 0.195 µg/mL (≈ 0.237 µM); in test [8], 0.05 µg/mL (≈ 0.0608 µM).
For the compound `CC(=O)c1c(C(F)(F)F)nc2cc(F)c(N3CCSCC3)cc2[n+]1[O-]`, the “growth inhibition (GI)” value in [1] is recorded as 62%; in test [5], 89%; in test [9], 75%. The results for the Ratio in test [2], in test [6] and in test [7] were 2, 4 and 1, respectively. The MIC in [3] is 0.19 µg/mL (≈ 0.506 µM); in [4] it was 0.38 µg/mL (≈ 1.01 µM); in test [8], 0.75 µg/mL (≈ 2 µM).
Consider `CC(=O)c1c(C(F)(F)F)[n+]([O-])c2cc(F)c(N3CCCCC3)cc2[n+]1[O-]`, for which the “growth inhibition (GI)” value in test [1] came out at 84%; in test [5] it was 57%; in test [9], 68%. Besides, the MIC in [3], in test [4] and in test [8] was 0.25 µg/mL (≈ 0.67 µM) in each case.
Take `O=C(c1ccco1)c1c(C(F)(F)F)[n+]([O-])c2cc(Cl)c(N3CCOCC3)cc2[n+]1[O-]`: the “growth inhibition (GI)” value in test [1] worked out at 76%; in test [5], 78%; in [9], 66%. Also, the Ratio was 4 in test [2], 8 in test [6] and 4 in test [7]. For the same compound, the results for the MIC in test [3], in test [4] and in test [8] were 0.25 µg/mL (≈ 0.563 µM), 0.5 µg/mL (≈ 1.13 µM) and 0.5 µg/mL (≈ 1.13 µM), respectively.
`Cc1c(C(=O)/C=C/c2ccccc2)[n+]([O-])c2cc(Cl)ccc2[n+]1[O-]`: the “growth inhibition (GI)” value in test [1] amounted to 100%; in [5] it was 64%; in test [9] it was 51%. The Ratio is 4 in [2], 4 in test [6] and 2 in test [7]. For the same compound, the MIC is 0.5 µg/mL (≈ 1.47 µM) in [3], 0.5 µg/mL (≈ 1.47 µM) in test [4] and 1 µg/mL (≈ 2.93 µM) in test [8].
`NNC(=O)c1ccncc1` [ISONIAZID] showed a minimum inhibitory concentration (MIC) in test [4] of 0.02 µg/mL (≈ 0.146 µM). Besides, the “growth inhibition (GI)” value in test [9] came out at 55%.
